Results taken from article PMC11962390 (Molecular Cancer Therapeutics, 2025).
One block for each compound: values may come before it.

How the values were obtained:
primary HGSC organoids = experiment: Organoid drug-response profiling, whole panel; format: cell-based, human; conditions: 96 hours
In short: (§1)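 Patient-derived HGSC organoids were embedded in BME-2 droplets in 384-well ultralow-attachment plates and grown 7–10 days with medium changes every 2–3 days. Test compounds were added in five 10-fold dilutions, with DMSO and 10 μmol/L bortezomib as controls. After 96 h at 37°C, wells were stained 2 h with CellTox Green and Hoechst 33342 (5 μg/mL final) and imaged confocally. Survival was normalized to controls and fitted by four-parameter fit (bottom 0), mean ± SD, n = 2.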

[1] = test system: P8_rAsc patient-derived organoid; experiment: Organoid drug-response profiling; format: cell-based, human; conditions: 96 hours
In short: as §1

[2] = test system: canonical Wnt pathway activation (reporter TOP-GFP) in OV81-CP40 cells; experiment: TOP-GFP and FOP-GFP assay; format: cell-based, human; conditions: OV81-CP40, 6 hours, 20 mmol/L LiCl, […] NCB-0846 or 100 nmol/L NVP-2
In short: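 OV81-CP40 cells stably expressing lentiviral TOP-GFP or FOP-GFP reporters were plated and treated one day later for 6 h with LiCl and/or test compounds. Cells were harvested, PBS-washed and run by flow cytometry at 10,000 cells per sample, gating the top ~10% GFP-positive cells. Results were given as TOP/FOP, mean ± SEM, n = 3, by one-way ANOVA.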

OV81-CP40 cells [3] = experiment: MTT cell viability assay; format: cell-based, human
OV81-CP40 spheres = experiment: 3D CellTiter-Glo cell viability assay of spheres; format: cell-based, human; conditions: OV81-CP40 grown in 3D (spheroids), 48 hours
In short: (§2)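 Cells (500) were seeded in MammoCult with proliferation supplement in ultralow-attachment 96-well plates to form spheres. Seven days after plating, the spheres were treated with the test compound. CellTiter-Glo 3D luminescence was read 48 h later. Dose–response curves were fitted by sigmoidal variable-slope fit.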

OV231-CP30 cells [4] = experiment: CellTiter-Glo cell viability assay; format: cell-based, human; conditions: OV231-CP30, 48 hours, Fig. 2B
In short: (§3)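 2D culture in the cells' own medium in 96-well plates. Cells were treated with a dose curve of test compound one day after plating. CellTiter-Glo luminescence was read after 48 h. Viability was expressed as fold change to DMSO (mean ± SEM, n = 3). EC50 came from a sigmoidal variable-slope fit.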

OV81-CP40 cells [5] = experiment: CellTiter-Glo cell viability assay; format: cell-based, human
FT237 cells [6] = experiment: CellTiter-Glo cell viability assay; format: cell-based, human; conditions: nonmalignant fallopian tube secretory cell line FT237, 48 hours
In short: as §3

OV231-CP30 spheres = experiment: 3D CellTiter-Glo cell viability assay of spheres; format: cell-based, human; conditions: OV231-CP30 grown in 3D (spheroids), 48 hours
In short: as §2

FT194 cells = experiment: CellTiter-Glo cell viability assay; format: cell-based, human; conditions: nonmalignant fallopian tube secretory cell line FT194, 48 hours
In short: as §3

OV-UM50.2 cells = experiment: 3D CellTiter-Glo cell viability assay; format: cell-based, human; conditions: OV-UM50.2, 3D, 48 hours
JHUEM7 cells = experiment: MTT cell viability assay; format: cell-based, human; conditions: TNIK-null JHUEM7, 48 hours, Fig. 3K
OV-UM52.1 cells = experiment: 3D CellTiter-Glo cell viability assay; format: cell-based, human; conditions: OV-UM52.1, 3D, 48 hours
In short: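 Primary HGSC cells were grown as 3D spheres in MammoCult with supplement on ultralow-attachment plates and treated with a dose curve of test compound. CellTiter-Glo 3D luminescence was read after 48 h. Values were expressed relative to DMSO (mean ± SEM, n = 3). The curve was fitted with bottom constrained to 0 and top to 1.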

[7] = test system: P10_rPlfl patient-derived organoid; experiment: Organoid drug-response profiling; format: cell-based, human; conditions: organoid P10_rPIfl, 96 hours
In short: as §1

HEC1B cells = experiment: MTT cell viability assay; format: cell-based, human; conditions: dose response up to 10 μmol/L, 48 hours, unable to generate an EC50
[8] = test system: panel of 377 human wild-type kinases; experiment: Kinase selectivity profiling, KinaseProfiler; format: biochemical; conditions: of 377 human wildtype kinases
In short: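 Radiometric 33P transfer from [γ-33P]ATP to peptide/protein substrates was used, in 8 mmol/L MOPS pH 7.0 with 0.2 mmol/L EDTA and kinase-specific metal supplements. Lipid and atypical kinases were run by HTRF in HEPES buffer. […] Output was % activity remaining, with full inhibition set by reference inhibitors.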

OV-UM32.1 cells = experiment: 3D CellTiter-Glo cell viability assay; format: cell-based, human; conditions: OV-UM32.1, 3D, 48 hours
OV231-CP30 cells [9] = experiment: MTT cell viability assay; format: cell-based, human
[10] = test system: P12_rPer patient-derived organoid; experiment: Organoid drug-response profiling; format: cell-based, human; conditions: 96 hours
In short: as §1

FT237 cells [11] = experiment: MTT cell viability assay; format: cell-based, human; conditions: FT237, 48 hours, nondeterminable up to highest dose, Supplementary Fig. S5D
[12] = OV81-CP40, MTT used to generate CI, Fig. 2D

SMILES: N.N.O=C([O-])C1(C(=O)[O-])CCC1.[Pt+2] [Carboplatin, carboplatin]
- survival (primary HGSC organoids; all 13 organoids tested, at 10 μmol/L): ≥ 50%
- IC50 (primary HGSC organoids; five of the 13 organoids): < 100 µM
- reduction in survival (primary HGSC organoids; only one organoid, at 100 μmol/L): greater than 70%

- IC50 [1]: > 10 µM
- IC50 [7]: > 10 µM
- number of kinase hits [8]: 175
- IC50 [10]: 4.03 µM
SMILES: OC1CCC(Oc2cccc3cnc(Nc4ccc5nc[nH]c5c4)nc23)CC1 (stereo not shown) [NCB-0846]
- TOP-GFP induction after LiCl addition [2]: significantly decrease
- EC50 (OV81-CP40 cells [3]; [12]): 464 nM
- EC50 (OV81-CP40 spheres): 710 nM
- EC50 (OV231-CP30 cells [4]): 584 nM
- EC50 (OV81-CP40 cells [5]; OV81-CP40, 48 hours, Fig. 2B): 465 nM
- EC50 (OV81-CP40 cells [5]; OV81-CP40, LiCl+-treated cells (20 mmol/L LiCl), 48 hours, Fig. 3A): 2120 nM
- EC50 (OV81-CP40 cells [5]; OV81-CP40, LiCl−-treated cells, 48 hours, Fig. 3A): 585 nM
- EC50 (OV81-CP40 cells [5]; OV81-CP40 transfected with siCDK9 9, 48 hours, Fig. 5C): 161 nM
- EC50 (OV81-CP40 cells [5]; OV81-CP40 transfected with siCDK9 11, 48 hours, Fig. 5C): 142 nM
- EC50 (OV81-CP40 cells [5]; OV81-CP40 transfected with siControl, 48 hours, Fig. 5C): 399 nM
- response of cell viability to dose curve (FT237 cells [6]): minimally responsive
- EC50 (OV231-CP30 spheres): 1590 nM
- response of cell viability to dose curve (FT194 cells): minimally responsive
- EC50 (OV-UM50.2 cells): 1.6 µM
- reduction in cell viability at maximal doses (JHUEM7 cells): ~50%
- EC50 (OV-UM52.1 cells): 2.61 µM
- EC50 (HEC1B cells): > 10 µM
- EC50 (OV-UM32.1 cells): 4.33 µM
- EC50 (OV231-CP30 cells [9]; OV231-CP30, MTT used to generate CI, Fig. 2D): 440 nM

SMILES: OC1CCC(Oc2cccc3cnc(Nc4ccc5nc[nH]c5c4)nc23)CC1 (stereo not shown) [NCB-0970]
- EC50 (OV81-CP40 cells [3]; read-out: 48-hour EC50, OV81-CP40, 48 hours, Supplementary Fig. S2E): 9920 nM
- EC50 (OV231-CP30 cells [9]; read-out: 48-hour EC50, OV231-CP30, 48 hours, Supplementary Fig. S2E): 3640 nM

SMILES: COC[C@@H](C)NC1CCC(Nc2cc(-c3cccc(NCC4(C#N)CCOCC4)n3)c(Cl)cn2)CC1 (stereo partly shown) [NVP-2]
- TOP-GFP induction after LiCl addition [2]: significantly decrease
- EC50 (OV81-CP40 cells [3]; OV81-CP40, 48 hours, Supplementary Fig. S5D): 12.7 nM
- EC50 (OV81-CP40 spheres): 52.1 nM
- EC50 (OV231-CP30 spheres): 60.3 nM
- EC50 (FT237 cells [11]): > 80 nM

SMILES: N.N.[Cl][Pt][Cl] [cisplatin]
- EC50 (OV81-CP40 cells [3]; [12]): non determinable (ND)
- EC50 (OV-UM50.2 cells): 22.2 µM
- EC50 (OV-UM52.1 cells): 9.63 µM
- EC50 (OV-UM32.1 cells): 12.9 µM
